A selection: hits, their analogues and other compounds. The true share with any hit is near 1.4%.
RBBP9 inh – human RBBP9 hydrolase inhibition; O75884; recombinant RBBP9, FP-Rh probe fluorescence polarization; inhibition, % at 7.94 µM; 220,000 tested, 0.2% active; AID 1515;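 active = inhibition above the campaign mean of all tested compounds plus 3 SD, cut at about 14% in these data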;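 note: plate controls were DMSO wells with RBBP9 for no effect and wells lacking RBBP9 protein for full effect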
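System: RBBP9 protein / Quantity: 2.5 µM RBBP9 dispensing solution, before mixing / Also added: Serine-hydrolase probe FP-Rh, 375 nM pre-mixing / Dosing: 7.94 µM single dose, 0.794% DMSO / Timing: enzyme-compound preincubation 30 min, then probe labeling 45 min, 25 °C / Signal: FP readout at 525/598 nm / Controls: DMSO-treated enzyme wells and wells lacking RBBP9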
HTRA1 inh – HTRA1 (human) protease inhibition | Q92743 | recombinant HTRA1, FP-rhodamine activity-based probe, fluorescence polarization | inhibition, % at 5.96 µM | 340,000 tested, 0.5% active | AID 504803; in the data active = inhibition above about 36%;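 note: 0% = enzyme with DMSO and 100% = wells lacking enzyme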
ABHD4 inh – ABHD4 (mouse) inhibition, primary FP screen; Q8VD66; purified mABHD4, FP-Rh probe fluorescence polarization; inhibition, % at 8.92 µM; 370,000 tested, 0.54% active; AID 720543;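 active = inhibition exceeding the mean over every tested compound plus 3 SD, cut at about 30% in these data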;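 note: 0% = plate median of compound wells and 100% = S159A mutant with DMSO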
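Test system: mABHD4 protein; Read-out basis: % inhibition; Incubation: 45 min + 60 min at 25 °C; Repeats: single replicate; Technique: fluorescence polarization with parallel and perpendicular emission, 525/598 nm; Compound: 8.92 µM, single dose; Benchmarks: full inhibition S159A mutant plus DMSO, zero as sample-well median.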
SIAE primary – blocks human sialic acid acetylesterase | SIAE FP-Rh probe binding, fluorescence polarization | inhibition, % at 9.66 µM | 370,000 tested, 0.69% active;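 active = inhibition above a cutoff: mean of compounds within the control limits plus 3 SD of those, cut at about 17% in these data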;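 note: 0% = plate median of compound wells and 100% = probe without SIAE protein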
Target sequence (Q9HAT2 whole entry, looked up): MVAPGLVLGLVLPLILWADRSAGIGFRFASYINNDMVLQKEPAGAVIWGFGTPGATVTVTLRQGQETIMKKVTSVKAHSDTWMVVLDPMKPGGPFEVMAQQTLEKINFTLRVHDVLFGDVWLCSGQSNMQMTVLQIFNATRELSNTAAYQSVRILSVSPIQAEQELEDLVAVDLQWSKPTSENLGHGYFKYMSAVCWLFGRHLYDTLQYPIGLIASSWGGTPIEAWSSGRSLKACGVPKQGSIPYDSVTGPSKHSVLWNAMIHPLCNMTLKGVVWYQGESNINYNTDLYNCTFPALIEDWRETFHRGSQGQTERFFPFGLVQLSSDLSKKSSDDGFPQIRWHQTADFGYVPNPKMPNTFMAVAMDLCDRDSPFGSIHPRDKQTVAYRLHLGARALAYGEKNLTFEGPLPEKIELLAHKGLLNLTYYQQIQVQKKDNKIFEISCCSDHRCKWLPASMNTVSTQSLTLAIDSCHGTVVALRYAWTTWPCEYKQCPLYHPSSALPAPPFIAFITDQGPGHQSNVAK
SIAE confirm – confirmation of human SIAE inhibitors. AID 1117263. SIAE FP-Rh activity-based probe, fluorescence polarization. shares compounds with SIAE primary. 2,300 tested, 13% active. inhibition, % at 9.66 µM;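 active = mean inhibition of the replicates above the hit cutoff set in the primary screen, cut at about 17% in these data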;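 note: 0% = SIAE with DMSO and probe and 100% = probe without SIAE; inhibitors lower polarization as more probe stays unbound to SIAE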
An asterisk follows results filed as active; . = no result given.

SMILES | RBBP9 inh | HTRA1 inh | ABHD4 inh | SIAE primary | SIAE confirm
CCOC(=O)c1c(C)[nH]c(C)c1S(=O)(=O)N1CCN(c2ccc(F)cc2)CC1 | . | -4 | 1 | 19* | 3
COc1ccc(NCC(=O)NN=C2CCS(=O)(=O)c3ccc(F)cc32)cc1 | . | . | 4 | 6 | .
NC(=O)[C@@H]1CCCN1C(=O)[C@@H](Cc1ccccc1)NC(=O)[C@H]1O[C@@H](n2ccc(=O)[nH]c2=O)[C@H](O)[C@@H]1O | . | . | -2 | 49* | 41*
COc1ccc2nc(SCC(=O)N(C)CC(=O)Nc3ccc(F)cc3)[nH]c2c1 | . | -4 | 7 | 18* | -3
COCCNc1nc(NCc2cccc(OC)c2)c2sc(-c3ccccc3)cc2n1 | . | . | 27 | 34* | 31*
CC(=O)Nc1ccc(NC(=O)c2ccccc2C)cc1 | 1 | 3 | -4 | 18* | 4
COc1ccc(C2=Nn3c(nnc3-c3ccccc3OC)SC2)cc1OCC1CC1 | . | -3 | 4 | 29* | 27*
COc1ccc(-c2nc(NC(=O)c3[nH]c(C)c(C(C)=O)c3C)sc2C)cc1 | -4 | -15 | 4 | 27* | -2
CCCNC(=O)c1cc(C2CCCCN2C(=O)CCCc2ccccc2)on1 (configuration not stated) | . | . | -6 | 5 | .
C/C(=C\C(=O)c1ccc(Cl)cc1)Nc1ccc(N2CCOCC2)cc1 | -11 | 2 | 16 | 4 | .
COC(=O)C1CCN(C(=O)c2ccc(OC)c(S(=O)(=O)N3CCCc4ccccc43)c2)CC1 | . | -1 | -1 | -4 | .
COc1ccc(CNC(=O)CN2CCN(C(c3ccccc3)c3ccccc3)CC2)cc1 | -10 | -23 | 0 | -4 | .
Cc1cccc(-c2cccc3c4c([nH]c23)[C@@H]2C[C@H]3[C@@H](CN2CC4)[C@H](C)ON3C)c1 | . | . | 2 | 5 | .
COc1ccc(NC(=O)CN(C)C(=O)CCSc2ccc(F)cc2)cc1 | . | -2 | -4 | 19* | 1
O=C(O)C1C2C=CC(C2)C1C(=O)Nc1ccc2c(c1)OCCO2 (configuration not stated) | -3 | 10 | . | . | .
NC(=S)N=Nc1c(O)[nH]c2ccc(F)cc12 | -7 | 7 | 9 | -4 | .
Cc1c(C(=O)N2CCCCC2)c(S(=O)(=O)N(C)Cc2ccccc2)c(C)n1C | . | -2 | 3 | 23* | -1
Cc1ccccc1C(=O)Nc1ccc(S(=O)(=O)N2CCN(C)CC2)cc1 | -8 | 2 | -4 | 19* | -5
O=C(NCc1ccc(F)cc1)C1CCCN1C(=O)Nc1ccc(Cl)cc1 (configuration not stated) | . | 4 | -4 | 17* | 0
COc1ccc(/C=N/Nc2nc(-c3ccc(Cl)cc3)cc(C(F)(F)F)n2)cc1OC | -6 | -12 | -14 | 20* | 0
CC(C)OC(=O)C1=CNCC(C)(C)c2c1[nH]c1cc(F)ccc21 | . | . | 25 | -3 | .
Cc1ccc(-c2ccc(/C=C(\C#N)C(=O)Nc3cc(C)nn3-c3ccccc3)o2)cc1 | -4 | . | . | . | .
COC(=O)[C@]12C[C@H](CC(=O)N3CCN(C(=O)C4CC4)CC3)C(=O)N(Cc3cccc4ccccc34)C1=C[C@H](C(C)C)O[C@@H]2C1CC1 | . | . | 1 | 4 | .
C=CCOc1ccc(/C=N/NC(=O)c2cc3c(OC)cc(OC)cc3[nH]2)cc1 | . | 21 | -5 | 27* | -18
CC1CCN(C2=C(NS(=O)(=O)c3ccccc3)C(=O)c3ccccc3C2=O)CC1 | -10 | 25 | 20 | 8 | .
SMILES | RBBP9 inh | HTRA1 inh | ABHD4 inh | SIAE primary | SIAE confirm
O=C(Oc1cccc2c(O)cccc12)c1ccco1 | . | 24 | 24 | 18* | -2
Cc1ccccc1CN1C(=O)CN(S(C)(=O)=O)CC1(C)C(=O)Nc1ccc2c(c1)OCCO2 (configuration not stated) | . | . | 3 | 4 | .
O=C(Cc1ccc(F)cc1)N1CCN(c2ccc([N+](=O)[O-])cc2)CC1 | . | 6 | -2 | 20* | 5
COc1c(OC(C)=O)ccc(/C=C/c2ccc3cccc(OCc4ccccc4)c3n2)c1[N+](=O)[O-] | -11 | -7 | -11 | 28* | -16
CCOC(=O)/C(C)=N/Nc1nc(-c2ccc(NC(C)=O)cc2)cs1 | -7 | . | 11 | 20* | -8
COc1ccc(S[C@]2(C(=O)N3CCCC3)CC(=O)N(C(=O)c3ccccc3)[C@@H]2c2ccc(OC)cc2)cc1 | . | . | 2 | 14 | .
COc1ccc(CN2C(C(=O)NCC(C)C)CSCCS2(=O)=O)cc1 (configuration not stated) | . | . | 1 | -5 | .
Oc1ccc(Nc2nc(-c3ccccc3O)nc3ccccc23)cc1 | . | 2 | 3 | 26* | 1
COC(=O)[C@@H](NC(=O)NCc1ccc(F)cc1)C(C)C | -7 | 5 | -11 | 7 | .
O=C(Oc1ccc2ccc(=O)oc2c1)C1CCCCC1 | 0 | 3 | 5 | 38* | 34*
CCC1=Nc2cc(C(=O)N3CCCCC3)ccc2Sc2ccc(C)cc21 | . | -34 | 16 | 12 | .
CN(C)c1ccc(NC(=O)C2C3C=CC(C3)C2C(=O)O)cc1 (configuration not stated) | . | 35 | 35* | 23* | 4
O=C(O)CCCn1cc(NC(=O)c2cccc(F)c2)cn1 | 9 | 12 | 0 | 20* | 1
COc1ccc(OC)c(CN2CCN(C(=O)c3cccc(S(=O)(=O)N(C)c4ccccc4)c3)CC2)c1 | . | -5 | -3 | 1 | .
O=[N+]([O-])c1cccc(N/N=C/c2ccc(N3CCOCC3)cc2)c1 | . | 26 | 8 | 18* | 6
CCCOc1ccc(/C=N/Nc2ccccc2[N+](=O)[O-])c(O)c1 | -3 | 7 | -1 | 13 | .
O=C(O)/C=C/c1ccc([N+](=O)[O-])o1 | -10 | 6 | 4 | 3 | .
OC1C2(Cc3ccccc3)CN3CCN(C2)CC1(Cc1ccccc1)C3 (configuration not stated) | -5 | 7 | -8 | -2 | .
CCOC(=O)c1ccc(S(=O)(=O)NCC(c2ccc(N(C)C)cc2)c2c[nH]c3ccccc23)cc1 (configuration not stated) | 0 | -8 | -23 | 23* | 1
COc1ccccc1NS(=O)(=O)c1cc(NC(=O)CCc2nc3ccccc3c(=O)[nH]2)ccc1C | . | -12 | -1 | -15 | .
CC1CCN(C(=O)/C(=C\c2ccco2)NC(=O)c2ccccc2)CC1 | . | 0 | 9 | 23* | 2
O=C1C(Cl)=C(N2CCCCC2)C(=O)N1Cc1ccccc1 | -12 | -10 | 2 | 18* | 1
COc1ccc(C2=CCCCCC2)cc1OC | . | 1 | -4 | 5 | .
Cc1ccc(S(=O)(=O)N2CCC(C(=O)NCCN3CCOCC3)CC2)cc1C | . | 3 | -2 | 10 | .
COc1cc2[nH]c3c(N4CCN(c5ccc(Cl)cc5)CC4)ncnc3c2cc1OC | -6 | 2 | 11 | 30* | 25*
CCOC(=O)c1[nH]c(C)c(C(=O)N2CCOCC2)c1C | -3 | 1 | -2 | 22* | 2
O=[N+]([O-])c1ccc(N/N=C/c2ccccc2O)cc1 | . | 7 | 9 | 40* | -3

Screening data (PubChem BioAssay)
